The values below come from ChEMBL document CHEMBL1152560, “Substituted 2-arylbenzothiazoles as kinase inhibitors: hit-to-lead optimization” (Bioorg Med Chem, 2009).

Assay [1] concerns the target Receptor tyrosine-protein kinase erbB-2 (Homo sapiens, UniProt P04626). Nature of the assay: Residual activity of ERBB2 at 0.1 uM by microplate scintillation counting.
Assay [2] concerns the target T1, Dual specificity protein kinase TTK (Homo sapiens) (UniProt P33981).
T1 sequence (whole entry): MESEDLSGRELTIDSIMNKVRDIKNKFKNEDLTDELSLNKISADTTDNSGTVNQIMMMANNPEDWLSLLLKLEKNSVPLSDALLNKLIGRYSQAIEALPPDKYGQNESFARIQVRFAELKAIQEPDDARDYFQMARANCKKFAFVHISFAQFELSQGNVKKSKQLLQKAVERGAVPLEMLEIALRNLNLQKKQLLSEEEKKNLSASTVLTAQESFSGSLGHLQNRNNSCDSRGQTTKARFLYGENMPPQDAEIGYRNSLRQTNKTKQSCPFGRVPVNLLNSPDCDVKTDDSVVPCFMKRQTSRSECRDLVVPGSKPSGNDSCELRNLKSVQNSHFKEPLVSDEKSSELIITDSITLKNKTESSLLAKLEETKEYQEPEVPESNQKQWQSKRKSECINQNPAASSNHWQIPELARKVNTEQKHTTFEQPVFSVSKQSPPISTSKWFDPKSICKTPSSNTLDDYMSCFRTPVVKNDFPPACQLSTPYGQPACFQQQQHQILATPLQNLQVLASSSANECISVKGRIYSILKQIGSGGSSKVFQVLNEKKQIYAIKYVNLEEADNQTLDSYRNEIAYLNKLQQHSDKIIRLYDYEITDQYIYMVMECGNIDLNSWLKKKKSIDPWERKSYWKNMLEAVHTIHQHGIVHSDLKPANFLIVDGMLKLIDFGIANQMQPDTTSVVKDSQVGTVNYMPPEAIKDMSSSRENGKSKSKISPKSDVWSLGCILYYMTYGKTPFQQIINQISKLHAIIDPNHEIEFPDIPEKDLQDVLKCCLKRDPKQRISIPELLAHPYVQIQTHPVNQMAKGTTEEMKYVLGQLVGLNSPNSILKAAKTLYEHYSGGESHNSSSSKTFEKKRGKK
The assay is described as follows: Residual activity of TTK at 10 uM by microplate scintillation counting.

The target of assay [3] is CDC42BPA protein (Homo sapiens) (UniProt B9EGA7). The assay is described as follows: Residual activity of CDC42BPA at 1 uM by microplate scintillation counting.
Chain of CDC42BPA protein (Homo sapiens) (B9EGA7 as listed by the source): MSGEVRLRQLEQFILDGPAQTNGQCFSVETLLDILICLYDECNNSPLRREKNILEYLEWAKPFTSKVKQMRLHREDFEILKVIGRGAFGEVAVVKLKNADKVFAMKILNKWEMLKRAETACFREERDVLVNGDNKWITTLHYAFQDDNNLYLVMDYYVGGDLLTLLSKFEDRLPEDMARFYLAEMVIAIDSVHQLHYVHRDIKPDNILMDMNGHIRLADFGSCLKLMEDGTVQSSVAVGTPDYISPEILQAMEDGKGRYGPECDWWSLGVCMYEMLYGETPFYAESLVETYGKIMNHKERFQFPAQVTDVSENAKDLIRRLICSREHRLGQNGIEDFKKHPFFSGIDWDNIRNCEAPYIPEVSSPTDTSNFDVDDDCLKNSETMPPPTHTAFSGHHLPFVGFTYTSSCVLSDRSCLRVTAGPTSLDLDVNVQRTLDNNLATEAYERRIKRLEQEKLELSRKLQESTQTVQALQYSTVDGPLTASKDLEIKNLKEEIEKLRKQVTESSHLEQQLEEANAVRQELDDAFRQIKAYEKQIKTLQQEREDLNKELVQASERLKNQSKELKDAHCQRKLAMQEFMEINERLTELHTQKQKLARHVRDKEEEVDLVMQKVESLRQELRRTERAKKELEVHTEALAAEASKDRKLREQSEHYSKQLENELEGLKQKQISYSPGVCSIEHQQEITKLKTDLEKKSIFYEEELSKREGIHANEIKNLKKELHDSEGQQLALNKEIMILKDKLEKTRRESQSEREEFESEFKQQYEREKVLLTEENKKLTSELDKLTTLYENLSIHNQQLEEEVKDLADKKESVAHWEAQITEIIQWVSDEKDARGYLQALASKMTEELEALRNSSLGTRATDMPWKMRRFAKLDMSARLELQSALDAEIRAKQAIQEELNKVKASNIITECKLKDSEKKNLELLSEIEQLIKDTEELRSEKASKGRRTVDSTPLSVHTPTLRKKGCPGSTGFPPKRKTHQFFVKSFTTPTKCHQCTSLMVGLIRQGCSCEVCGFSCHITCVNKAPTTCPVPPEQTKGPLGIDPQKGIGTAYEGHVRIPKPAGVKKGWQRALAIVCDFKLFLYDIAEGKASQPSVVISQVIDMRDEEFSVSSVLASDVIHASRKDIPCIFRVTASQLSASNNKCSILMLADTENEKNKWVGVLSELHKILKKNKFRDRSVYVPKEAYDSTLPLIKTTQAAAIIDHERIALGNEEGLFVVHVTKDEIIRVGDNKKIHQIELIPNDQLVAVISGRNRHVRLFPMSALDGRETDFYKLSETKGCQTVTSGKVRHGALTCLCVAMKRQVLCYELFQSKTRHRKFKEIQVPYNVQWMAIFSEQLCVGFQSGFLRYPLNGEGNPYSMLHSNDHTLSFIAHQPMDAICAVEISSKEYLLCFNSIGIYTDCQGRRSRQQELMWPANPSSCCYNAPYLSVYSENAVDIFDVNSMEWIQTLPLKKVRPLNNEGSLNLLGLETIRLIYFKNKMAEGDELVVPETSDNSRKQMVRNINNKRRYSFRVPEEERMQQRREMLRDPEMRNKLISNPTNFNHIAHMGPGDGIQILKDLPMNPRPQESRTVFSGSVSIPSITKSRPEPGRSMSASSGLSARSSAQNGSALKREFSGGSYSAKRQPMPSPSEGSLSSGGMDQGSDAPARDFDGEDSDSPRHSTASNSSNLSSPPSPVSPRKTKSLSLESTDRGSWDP
Assay [4] addresses Platelet-derived growth factor receptor beta (Homo sapiens, UniProt P09619). Nature of the assay: Inhibition of PDGFRbeta by microplate scintillation counting. The procedure, abridged:
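Substrates: tetra(LRRWSLG) for Aurora A/B; poly(Ala,Glu,Lys,Tyr)6:2:5:1 for PDGFRβ; poly(Glu,Tyr)4:1 for TIE2 and VEGFR2. Stopped with 2% H3PO4.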

Assay [5] has as its target Vascular endothelial growth factor receptor 1 (Homo sapiens) (UniProt P17948). The assay is described as follows: Residual activity of VEGFR1 at 0.1 uM by microplate scintillation counting.
For assay [6], the target named is T2, Tyrosine-protein kinase ZAP-70 (Homo sapiens) (UniProt P43403).
T2 sequence (whole entry): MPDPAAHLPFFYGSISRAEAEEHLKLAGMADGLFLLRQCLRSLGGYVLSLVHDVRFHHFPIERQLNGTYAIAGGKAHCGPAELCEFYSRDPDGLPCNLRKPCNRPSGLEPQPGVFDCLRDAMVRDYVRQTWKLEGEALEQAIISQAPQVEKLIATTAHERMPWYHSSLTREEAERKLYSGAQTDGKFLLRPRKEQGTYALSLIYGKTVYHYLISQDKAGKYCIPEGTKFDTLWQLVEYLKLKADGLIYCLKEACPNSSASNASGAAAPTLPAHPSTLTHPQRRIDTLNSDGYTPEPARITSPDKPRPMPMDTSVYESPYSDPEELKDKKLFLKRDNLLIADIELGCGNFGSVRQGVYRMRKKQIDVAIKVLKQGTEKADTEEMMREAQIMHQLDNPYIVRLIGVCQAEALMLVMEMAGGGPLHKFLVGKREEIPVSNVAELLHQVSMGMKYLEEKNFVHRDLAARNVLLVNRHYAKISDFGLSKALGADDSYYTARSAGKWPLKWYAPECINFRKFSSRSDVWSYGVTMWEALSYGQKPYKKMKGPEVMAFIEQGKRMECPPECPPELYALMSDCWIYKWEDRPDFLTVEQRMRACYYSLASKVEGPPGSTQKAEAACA
The assay is described as follows: Residual activity of ZAP70 at 0.1 uM by microplate scintillation counting.

For assay [7], the target named is T3, Tyrosine-protein kinase Tec (Homo sapiens) (UniProt P42680).
T3 sequence (whole entry): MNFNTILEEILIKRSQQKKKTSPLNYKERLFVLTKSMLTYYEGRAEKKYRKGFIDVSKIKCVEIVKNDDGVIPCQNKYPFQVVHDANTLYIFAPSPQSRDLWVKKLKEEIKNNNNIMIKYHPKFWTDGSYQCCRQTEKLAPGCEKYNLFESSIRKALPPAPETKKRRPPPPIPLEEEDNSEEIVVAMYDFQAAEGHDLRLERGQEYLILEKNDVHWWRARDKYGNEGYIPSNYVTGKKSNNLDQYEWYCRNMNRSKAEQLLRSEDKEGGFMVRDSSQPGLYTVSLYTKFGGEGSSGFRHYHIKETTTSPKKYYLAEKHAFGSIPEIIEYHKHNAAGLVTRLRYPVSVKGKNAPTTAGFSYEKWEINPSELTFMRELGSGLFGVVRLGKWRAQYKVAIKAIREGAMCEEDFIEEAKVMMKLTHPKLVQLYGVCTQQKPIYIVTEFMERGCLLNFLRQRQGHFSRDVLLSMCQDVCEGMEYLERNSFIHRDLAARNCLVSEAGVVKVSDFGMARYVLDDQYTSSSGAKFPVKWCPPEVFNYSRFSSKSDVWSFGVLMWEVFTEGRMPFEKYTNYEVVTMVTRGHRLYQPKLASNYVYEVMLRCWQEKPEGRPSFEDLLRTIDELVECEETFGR
Nature of the assay: Residual activity of TEC at 10 uM by microplate scintillation counting.

The subject of assay [8] is Mast/stem cell growth factor receptor Kit (Homo sapiens), P10721 [T670I]. Nature of the assay: Residual activity of KIT T670I mutant at 10 uM by microplate scintillation counting.
Assay [9] deals with Myosin light chain kinase 2, skeletal/cardiac muscle (Homo sapiens) (UniProt Q9H1R3). Nature of the assay: Residual activity of MYLK2 at 0.1 uM by microplate scintillation counting.
Chain of Myosin light chain kinase 2, skeletal/cardiac muscle (Homo sapiens) (Q9H1R3 whole entry): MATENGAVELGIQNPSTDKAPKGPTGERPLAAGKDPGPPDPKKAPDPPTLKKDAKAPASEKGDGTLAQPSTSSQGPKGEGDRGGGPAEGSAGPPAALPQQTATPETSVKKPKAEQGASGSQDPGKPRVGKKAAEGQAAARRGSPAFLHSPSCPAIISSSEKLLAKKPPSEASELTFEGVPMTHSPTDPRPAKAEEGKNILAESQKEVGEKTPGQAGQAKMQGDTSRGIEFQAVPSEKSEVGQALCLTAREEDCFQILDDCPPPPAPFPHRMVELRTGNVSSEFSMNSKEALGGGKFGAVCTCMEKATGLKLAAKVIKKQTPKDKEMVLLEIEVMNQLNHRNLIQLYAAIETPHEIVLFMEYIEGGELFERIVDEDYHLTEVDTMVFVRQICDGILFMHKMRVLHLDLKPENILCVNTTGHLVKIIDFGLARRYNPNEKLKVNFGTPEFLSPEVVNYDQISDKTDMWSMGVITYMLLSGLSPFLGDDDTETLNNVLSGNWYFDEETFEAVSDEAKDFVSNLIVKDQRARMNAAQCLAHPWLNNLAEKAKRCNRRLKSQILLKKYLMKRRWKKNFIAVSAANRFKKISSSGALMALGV

Chain of Receptor tyrosine-protein kinase erbB-2 (P04626 whole entry): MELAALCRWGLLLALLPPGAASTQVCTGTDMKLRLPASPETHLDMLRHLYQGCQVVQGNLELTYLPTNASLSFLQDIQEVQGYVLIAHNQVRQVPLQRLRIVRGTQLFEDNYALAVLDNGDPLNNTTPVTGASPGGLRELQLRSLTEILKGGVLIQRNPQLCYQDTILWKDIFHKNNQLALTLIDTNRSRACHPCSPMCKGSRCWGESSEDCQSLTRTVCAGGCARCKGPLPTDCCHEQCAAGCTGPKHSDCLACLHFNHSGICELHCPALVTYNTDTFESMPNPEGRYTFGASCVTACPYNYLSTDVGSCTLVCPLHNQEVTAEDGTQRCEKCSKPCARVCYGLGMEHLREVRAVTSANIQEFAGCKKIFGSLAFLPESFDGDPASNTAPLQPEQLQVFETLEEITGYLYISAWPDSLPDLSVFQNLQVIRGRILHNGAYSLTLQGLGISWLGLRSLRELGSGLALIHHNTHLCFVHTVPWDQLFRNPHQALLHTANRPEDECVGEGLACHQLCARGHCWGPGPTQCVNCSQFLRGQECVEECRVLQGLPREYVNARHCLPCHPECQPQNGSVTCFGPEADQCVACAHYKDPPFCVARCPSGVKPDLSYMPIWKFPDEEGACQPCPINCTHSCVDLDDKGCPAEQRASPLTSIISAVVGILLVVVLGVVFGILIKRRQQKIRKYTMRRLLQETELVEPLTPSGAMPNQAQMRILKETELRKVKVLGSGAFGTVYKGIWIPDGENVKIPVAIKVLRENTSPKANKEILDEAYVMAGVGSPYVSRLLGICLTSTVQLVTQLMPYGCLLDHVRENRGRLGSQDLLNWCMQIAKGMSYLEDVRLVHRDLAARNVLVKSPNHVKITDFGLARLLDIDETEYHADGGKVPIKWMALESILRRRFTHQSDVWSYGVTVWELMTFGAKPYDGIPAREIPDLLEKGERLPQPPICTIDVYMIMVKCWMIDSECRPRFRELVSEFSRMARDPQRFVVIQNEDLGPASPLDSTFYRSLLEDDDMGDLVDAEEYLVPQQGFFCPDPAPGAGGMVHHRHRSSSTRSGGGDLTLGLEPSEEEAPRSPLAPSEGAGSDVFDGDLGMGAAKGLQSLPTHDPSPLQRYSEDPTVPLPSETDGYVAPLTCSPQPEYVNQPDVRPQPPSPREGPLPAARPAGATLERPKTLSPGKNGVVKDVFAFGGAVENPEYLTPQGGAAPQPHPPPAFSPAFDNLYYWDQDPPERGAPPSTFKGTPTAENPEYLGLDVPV
Chain of Platelet-derived growth factor receptor beta (P09619 whole entry): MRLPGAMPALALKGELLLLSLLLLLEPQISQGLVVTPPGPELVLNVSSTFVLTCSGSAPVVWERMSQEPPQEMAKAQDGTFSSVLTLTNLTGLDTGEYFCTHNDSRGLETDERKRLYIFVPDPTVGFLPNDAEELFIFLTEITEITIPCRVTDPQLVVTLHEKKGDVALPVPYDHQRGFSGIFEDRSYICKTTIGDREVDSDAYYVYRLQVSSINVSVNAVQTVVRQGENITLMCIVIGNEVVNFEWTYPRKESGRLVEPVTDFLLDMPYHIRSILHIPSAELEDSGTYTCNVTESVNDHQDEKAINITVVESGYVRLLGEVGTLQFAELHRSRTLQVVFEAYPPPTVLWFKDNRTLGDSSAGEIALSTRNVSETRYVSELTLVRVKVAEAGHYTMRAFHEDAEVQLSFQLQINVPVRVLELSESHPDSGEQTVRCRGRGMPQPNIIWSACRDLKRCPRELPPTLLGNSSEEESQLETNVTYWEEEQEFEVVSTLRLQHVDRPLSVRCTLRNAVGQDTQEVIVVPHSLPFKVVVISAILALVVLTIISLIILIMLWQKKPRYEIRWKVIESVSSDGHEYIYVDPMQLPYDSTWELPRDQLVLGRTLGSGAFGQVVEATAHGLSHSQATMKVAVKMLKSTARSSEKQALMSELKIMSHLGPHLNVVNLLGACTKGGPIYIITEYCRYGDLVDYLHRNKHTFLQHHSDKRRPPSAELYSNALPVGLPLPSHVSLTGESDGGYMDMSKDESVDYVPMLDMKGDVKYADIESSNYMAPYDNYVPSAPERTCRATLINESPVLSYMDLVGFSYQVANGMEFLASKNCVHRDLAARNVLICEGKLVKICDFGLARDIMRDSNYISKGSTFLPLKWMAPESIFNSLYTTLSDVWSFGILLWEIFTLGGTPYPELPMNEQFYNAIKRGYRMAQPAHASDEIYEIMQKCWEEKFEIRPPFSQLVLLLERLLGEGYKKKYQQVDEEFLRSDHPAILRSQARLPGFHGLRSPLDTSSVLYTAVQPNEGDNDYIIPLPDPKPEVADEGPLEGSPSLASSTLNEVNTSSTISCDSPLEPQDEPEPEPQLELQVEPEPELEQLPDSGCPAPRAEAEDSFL

Broadly, the residual activity is the signal under treatment as a percentage of the control signal. The IC50 is the concentration at which inhibition is half-maximal. Consider `COc1cc2c(Oc3ccc(-c4nc5ccccc5s4)cc3)ncnc2cc1OCCCN1CCN(C)CC1`, for which the residual activity worked out at 103% in assay [1]; 69% in assay [2]; 117% in assay [3]; 93% in [5]; 112% in [6]; 61% in assay [7]. The residual activity was determined as 40% in assay [8] and 83% in [9]. Further, the IC50 in assay [4] is 3.5 µM.
`COc1cc2c(Oc3ccc(-c4nc5ccccc5s4)cc3)ncnc2cc1OCCCN1CCCC1`: the residual activity in [1] came to 112%; in assay [2] it was 84%; in assay [3], 117%; in assay [5], 96%; in [6] it was 111%; in [7] it was 45%. For the same compound, the residual activity worked out at 52% in [8] and 33% in assay [9]. The same compound gave an IC50 in assay [4] of 7.7 µM.
With `COc1cc2c(Oc3ccc(-c4nc5ccccc5s4)cc3F)ncnc2cc1OCCCN1CCN(C)CC1`, the residual activity in assay [1] came out at 97%; in assay [2] it was 70%; in assay [3], 89%; in assay [5] it was 95%; in assay [6] it was 108%; in [7], 25%. In addition, the residual activity in assay [8] was found to be 18%; in assay [9] it was 93%. The compound further registered an IC50 in assay [4] of 6.1 µM.
